In ChEMBL document CHEMBL1145333, “Low molecular weight activated protein C inhibitors as a potential treatment for hemophilic disorders” (J Med Chem, 2006):

Columns and labels:
[1] = biological target: Vitamin K-dependent protein C (Homo sapiens, UniProt P04070); assay: Inhibition of human aPC
Prothrombin = Prothrombin (Homo sapiens, UniProt P00734); assay: Inhibition of human thrombin activity
Outline: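 Thrombin counterscreen using its natural substrate, fibrinogen. Result expressed as an IC50.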

Homo sapiens [2] = organism: Homo sapiens; assay: Increase in thrombin generation in human moderate hemophilia A pooled poor platelet plasma by thrombogram assay at 20 uM; format: functional; settings: in the assay text read “20 nM” for “20 uM”
Outline: (§1)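 Calibrated automated thrombogram in human moderate hemophilia A platelet-poor plasma (FVIII < 5%). Thrombin generation triggered via the intrinsic coagulation pathway. Inhibitor incubated in the plasma at 10 and 20 nM alongside a 0 nM control. Read-out is the thrombin generation curve and its peak thrombin level (nM).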

Homo sapiens [3] = organism: Homo sapiens; assay: Increase in thrombin generation in human severe hemophilia A pooled poor platelet plasma at 20 nM relative to control by thrombogram assay
Homo sapiens [4] = organism: Homo sapiens; assay: Increase in thrombin generation in human moderate hemophilia A platelet poor plasma by thrombogram assay at 10 uM; format: functional; settings: in the assay text read “10 nM” for “10 uM”; outline: as §1

Sequence of Vitamin K-dependent protein C (P04070 43-197 limits assumed): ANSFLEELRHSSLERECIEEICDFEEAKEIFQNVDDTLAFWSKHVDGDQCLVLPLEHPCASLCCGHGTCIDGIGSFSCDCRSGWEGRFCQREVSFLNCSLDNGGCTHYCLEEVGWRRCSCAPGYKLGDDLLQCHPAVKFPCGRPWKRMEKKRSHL
Sequence of Vitamin K-dependent protein C (P04070 212-461 limits assumed): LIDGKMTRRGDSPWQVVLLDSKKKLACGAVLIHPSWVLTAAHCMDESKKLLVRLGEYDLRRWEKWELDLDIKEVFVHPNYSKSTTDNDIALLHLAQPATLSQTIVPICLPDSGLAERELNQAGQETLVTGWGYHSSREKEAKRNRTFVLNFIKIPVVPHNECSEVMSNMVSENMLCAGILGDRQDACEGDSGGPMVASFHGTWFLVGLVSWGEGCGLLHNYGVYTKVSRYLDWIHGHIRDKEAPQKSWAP

Row | Structure (SMILES) | IC50 [1] [nM] | IC50 (Prothrombin) [µM] | Activity (Homo sapiens [2]) [nM] | Activity (Homo sapiens [3]) [nM] | Activity (Homo sapiens [4]) [nM]
1 | CC(C)[C@@H](NCC(=O)O)C(=O)NC1(C(=O)NCc2ccc(C(=N)N)cc2)Cc2cccnc2C1 (single isomer, unassigned; diastereomer 1) | 1070 | 300 |  |  | 
2 | CC(C)[C@@H](NCC(=O)O)C(=O)NC1(C(=O)NCc2ccc(C(=N)N)cc2)Cc2ccncc2C1 (some centres undefined) | 1700 | 100 |  |  | 
3 | CC(C)(NCC(=O)O)C(=O)NC1(C(=O)NCc2ccc(C(=N)N)cc2)Cc2ccccc2C1 | 44000 | > 300 |  |  | 
4 | CC(C)(C)[C@@H](NCC(=O)O)C(=O)NC1(C(=O)NCc2ccc(C(=N)N)cc2)Cc2ccccc2C1 | 3830 | 300 |  |  | 
5 | N=C(N)c1ccc(CNC(=O)C2(NC(=O)C3(NCC(=O)O)CCCC3)Cc3ccccc3C2)cc1 | 53000 | 4.4 |  |  | 
6 | CC(C)[C@@H](NCC(=O)O)C(=O)NC1(C(=O)NCc2ccc(C(=N)N)cc2)Cc2cccc3cccc(c23)C1 | 430 | > 300 |  |  | 
7 | CC(C)[C@@H](NCC(=O)O)C(=O)N[C@H](C(=O)NCc1ccc(C(=N)N)cc1)C(c1ccccc1)c1ccccc1 | > 33000 |  |  |  | 
8 | N=C(N)c1ccc(CNC(=O)C2(NC(=O)[C@@H](CC3CCCCC3)NCC(=O)O)Cc3ccccc3C2)cc1 | 100 | 1.25 |  |  | 
9 | CCC(C)[C@@H](NCC(=O)O)C(=O)NC1(C(=O)NCc2ccc(C(=N)N)cc2)Cc2ccccc2C1 (some centres undefined) | 1120 | 85 |  |  | 
10 | CC(C)C[C@@H](NCC(=O)O)C(=O)NC1(C(=O)NCc2ccc(C(=N)N)cc2)Cc2ccccc2C1 | 750 | > 33 |  |  | 
11 | CC(C)[C@@H](NCC(=O)O)C(=O)N[C@H](C(=O)NCc1ccc(C(=N)N)cc1)C1Cc2ccccc2C1 | 350 | > 33 |  |  | 
12 | COc1cc2c(cc1OC)CC(NC(=O)[C@H](NCC(=O)O)C(C)C)(C(=O)NCc1ccc(C(=N)N)cc1)C2 | 10900 | > 33 |  |  | 

The next lines start with results.

Row | IC50 [1] [nM] | IC50 (Prothrombin) [µM] | Structure (SMILES) | Activity (Homo sapiens [2]) [nM] | Activity (Homo sapiens [3]) [nM] | Activity (Homo sapiens [4]) [nM]
13 | 9080 | 33 | C[C@@H](NCC(=O)O)C(=O)NC1(C(=O)NCc2ccc(C(=N)N)cc2)Cc2ccccc2C1 |  |  | 
14 | 800 | > 300 | CC(C)[C@@H](NCC(=O)O)C(=O)NC1(C(=O)NCc2ccc(C(=N)N)cc2)Cc2ccccc2C1 |  |  | 
15 | 1140 | 300 | CC(C)[C@@H](NCC(=O)O)C(=O)NC1(C(=O)NCc2ccc(C(=N)N)cc2)Cc2cccnc2C1 (single isomer, unassigned; diastereomer 2) |  |  | 
16 |  | 47 | N=C(N)c1ccc(CNC(=O)C2(NC(=O)[C@H](NCC(=O)O)C3CCCCC3)Cc3ccccc3C2)cc1 | 160 | 201 | 160
17 | 2040 | 300 | CC[C@@H](NCC(=O)O)C(=O)NC1(C(=O)NCc2ccc(C(=N)N)cc2)Cc2ccccc2C1 |  |  | 
18 | 12700 | > 300 | CC(C)[C@@H](NCC(=O)O)C(=O)NC1(C(=O)NCc2ccc(C(=N)N)cc2)Cc2ccccc2-c2ccccc2C1 |  |  | 
19 | 250 | 0.77 | CC(C)[C@@H](NCC(=O)O)C(=O)NC1(C(=O)NCc2ccc(C(=N)N)cc2)Cc2ccc3ccccc3c2C1 (some centres undefined) |  |  | 
20 | 710 | 13.3 | CC(C)[C@@H](NCC(=O)O)C(=O)N[C@@H](Cc1ccccc1)C(=O)NCc1ccc(C(=N)N)cc1 |  |  | 
21 | 9280 | > 300 | CC(C)[C@@H](NCC(=O)O)C(=O)NC1(C(=O)NCc2ccc(C(=N)N)cc2)Cc2cc3ccccc3cc2C1 |  |  | 
22 | 11300 | 10 | N=C(N)c1ccc(CNC(=O)C2(NC(=O)[C@@H](Cc3ccccc3)NCC(=O)O)Cc3ccccc3C2)cc1 |  |  | 
23 | > 33000 | > 33 | N=C(N)c1ccc(CNC(=O)C2(NC(=O)[C@@H](NCC(=O)O)C3CCCCC3)Cc3ccccc3C2)cc1 |  |  | 
24 | > 33000 | 100 | N=C(N)c1ccc(CNC(=O)C2(NC(=O)CNCC(=O)O)Cc3ccccc3C2)cc1 |  |  | 
